Laboratory results taken from publication PMC8370032 (Bioorganic & medicinal chemistry, 2021).

What was measured:
[1] = test system: RPMI-8226 cells; type: cell-based, human
Outline: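 RPMI-8226 myeloma cells were exposed to a range of test-compound concentrations for 48 h, with lovastatin 10 μM as positive control. Lysates were immunoblotted for unmodified Rap1a (antibody detects only unmodified protein), H-Ras and β-tubulin (loading), and the same lysates were used for a lambda light chain ELISA (% of untreated control; mean ± SD, n=3; two-tailed t-test, p<0.05). LEC is the lowest concentration giving a visible unmodified Rap1a band plus a significant light chain rise.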

[2] = test system: RPMI-8226 cells; experiment: MTT assay; type: cell-based, human; details: RPMI-8226, 48 hours
[3] = test system: myeloma cells; details: cited from earlier work

For `CC(C)=CCC/C(C)=C/Cn1cc(C=C(P(=O)([O-])[O-])P(=O)([O-])[O-])nn1.[Na+].[Na+].[Na+].[Na+]` [Compound 29, Disodium [1-[bis(sodiooxy)phosphoryl]-2-[1-[3,7-dimethylocta-2,6-dien-1-yl]-1H-1,2,3-triazol-4-yl]ethenyl]phosphonate], the “potency in cellular assays relative to cyclopropyl derivative 31” value [1] was “two-fold more potent” and the “cytotoxicity in MTT assay” value [2] was “induced cytotoxicity”.
For `CC(C)=CCC/C(C)=C/Cn1cc(CCP(=O)([O-])[O-])nn1.[Na+].[Na+]` [Compound 27], the “cytotoxicity in MTT assay” value [2] was “neither of the monophosphonates (11, 27), induced cytotoxicity”.
For `CC(C)=CCC/C(C)=C/Cn1cc(CC(O)(P(=O)([O-])[O-])P(=O)([O-])[O-])nn1.[Na+].[Na+].[Na+].[Na+]` [Compound 37], the “cytotoxicity in MTT assay” value [2] was “induced cytotoxicity”.
For `CCC(Cc1cn(C/C=C(\C)CCC=C(C)C)nn1)(P(=O)([O-])[O-])P(=O)([O-])[O-].[Na+].[Na+].[Na+].[Na+]` [Compound 4], the “decrease in potency in cellular assays (relative to 1)” value [3] is given as “five-fold”.
With `CC(C)=CCC/C(C)=C/Cn1cc(CC(F)(P(=O)([O-])[O-])P(=O)([O-])[O-])nn1.[Na+].[Na+].[Na+].[Na+]` [Compound 7, (2-[1-(3,7-Dimethyl-octa-2,6-dienyl)-1H-[1,2,3]triazol-4-yl]-1-fluoro-1-phosphono-ethyl)-phosphonic acid] the “cytotoxicity in MTT assay” value [2] was “induced cytotoxicity”.
In the case of `CC(C)=CCC/C(C)=C/Cn1cc(CC(C)(P(=O)([O-])[O-])P(=O)([O-])[O-])nn1.[Na+].[Na+].[Na+].[Na+]` [Compound 3], the “increase in potency in cellular assays compared to the parent compound 1” value [3] is listed as 5 fold.
With `CC(C)=CCC/C(C)=C/Cn1cc(CC(CN)(P(=O)([O-])[O-])P(=O)([O-])[O-])nn1.[Na+].[Na+].[Na+].[Na+]` [Compound 17] the “cytotoxicity in MTT assay” value [2] was “induced cytotoxicity”.
For `C=C(Cc1cn(C/C=C(\C)CCC=C(C)C)nn1)P(=O)([O-])[O-].[Na+].[Na+]` [Compound 11], the “cytotoxicity in MTT assay” value [2] was “neither of the monophosphonates (11, 27), induced cytotoxicity”.
